Kir21 inh = blocks the mouse Kir2.1 inward-rectifier potassium channel; P35561; HEK293-Kir2.1, FluxOR thallium flux fluorescence; hits give low values; B-score at 10 µM; hit rate 0.85% among 310,000;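 active means fluorescence ratio B-score at or below minus 3 SD of library scores, with starting-brightness B-score within 2 SD, cut at about -4.2 in these data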;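 further: channel flux triggered by added potassium and thallium sulfate stimulus; B-score of peak minus minimum fluorescence over baseline after thallium stimulus; more negative B-score means stronger Kir2.1 block with less thallium influx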
KCNQ1 block = blocks the human KCNQ1 potassium channel. P51787. hit rate 1.3% among 310,000. AID 2642. CHO-K1 KCNQ1, FluxOR thallium flux fluorescence; hits give high values. B-score at 10 µM;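 active means compounds whose thallium flux B-score, printed positive for inhibition, exceeds three library SD while starting fluorescence stays within three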;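 further: channel opened by potassium depolarization with thallium stimulus after 20 min compound exposure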
KCNQ1 act = potentiators or activators of human KCNQ1 potassium channel; hit rate 0.35% among 310,000; CHO-K1 KCNQ1, thallium flux FluxOR fluorescence; hits give high values; AID 2648; B-score at 10 µM;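 active means fluorescence ratio B-score, a plate-corrected score, at least three library SD, with initial intensity B-score within 5 SD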
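System: Stable KCNQ1 CHO-K1 line | Incubation: 90 min dye loading and 20 min compound exposure, both at room temperature | Measure: Ratio B score | Medium: Assay buffer for compound exposure, DMSO matched across wells | Compound dosing: Single-concentration screen | Probe or stimulus: K+/Tl+ depolarizing stimulus | Measured by: Kinetic FluxOR fluorescence, 10 s baseline plus 110 s post-stimulus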
KCNK9 inh = human KCNK9 channel inhibition | HEK293 KCNK9, FluxOR thallium flux fluorescence; hits give low values | hit rate 1.2% among 310,000 | B-score at 10 µM;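 active means ratio B-score over 3 SD below the library mean, with starting fluorescence within 5 SD of its mean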;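 further: negative B-score means less thallium flux so channel inhibition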
Target sequence (Q9NPC2 whole entry, looked up): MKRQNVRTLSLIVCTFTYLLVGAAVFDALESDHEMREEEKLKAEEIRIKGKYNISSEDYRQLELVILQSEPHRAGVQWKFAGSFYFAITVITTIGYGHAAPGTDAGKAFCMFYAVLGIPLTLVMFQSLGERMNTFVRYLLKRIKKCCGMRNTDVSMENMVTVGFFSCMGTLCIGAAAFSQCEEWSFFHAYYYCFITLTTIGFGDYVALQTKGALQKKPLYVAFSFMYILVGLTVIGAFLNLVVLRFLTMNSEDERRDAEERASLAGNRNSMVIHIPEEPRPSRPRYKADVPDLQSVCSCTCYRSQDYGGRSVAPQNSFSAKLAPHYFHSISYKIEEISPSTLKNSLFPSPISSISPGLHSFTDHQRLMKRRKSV
hERG protect = hERG (human) protection from proarrhythmic block; Q12809; CHO-hERG, FluxOR thallium flux, dofetilide IC70 present; activation (rescue from dofetilide block), less the hit threshold, % at 10 µM; hit rate 0.51% among 310,000;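 active means activation above the mean of controls blocked by dofetilide plus 5 SD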;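 further: thallium influx through hERG after potassium depolarization seen as dye fluorescence rise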
KCNK3 inh = human KCNK3 channel inhibition, primary screen; O14649; CHO-KCNK3 thallium flux, FluxOR fluorescence; hits give low values; B-score at 10 µM; hit rate 0.84% among 340,000; AID 602410;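 active means B-score under library mean minus 4 SD, starting fluorescence ratio at most library mean plus 5 SD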;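 further: more negative B-score means stronger inhibition of thallium flux through KCNK3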
Target sequence (O14649 whole entry, looked up): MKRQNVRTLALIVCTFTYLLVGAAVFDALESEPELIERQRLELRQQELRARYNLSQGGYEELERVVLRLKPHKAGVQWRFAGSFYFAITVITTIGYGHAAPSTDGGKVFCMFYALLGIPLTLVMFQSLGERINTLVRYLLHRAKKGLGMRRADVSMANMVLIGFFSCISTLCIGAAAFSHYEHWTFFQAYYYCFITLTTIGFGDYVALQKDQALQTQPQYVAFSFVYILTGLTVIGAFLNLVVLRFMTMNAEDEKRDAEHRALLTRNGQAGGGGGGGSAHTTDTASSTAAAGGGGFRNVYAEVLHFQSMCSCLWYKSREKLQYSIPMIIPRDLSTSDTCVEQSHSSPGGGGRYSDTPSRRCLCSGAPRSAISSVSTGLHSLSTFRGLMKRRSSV
KCNK9 block conf = confirmation of human KCNK9 potassium channel inhibitors. shares compounds with KCNK9 inh. HEK293 KCNK9 cells, FluxOR thallium flux fluorescence. inhibition, % at 10 µM. hit rate 43% among 4,900. AID 492992;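 active means thallium signal inhibited by more than 5 SD of the compound-free buffer control wells, on both duplicate plates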
Kir21 sel = selectivity of KCNK9 modulators against mouse Kir2.1. hit rate 4% among 4,900. Kir2.1 cells, FluxOR thallium flux fluorescence. shares compounds with KCNK9 inh. inhibition, % at 10 µM;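 active means thallium signal drop more than 5 SD beyond the mean of the no-compound control wells, seen in both duplicate plates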;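 further: signal is fluorescence rise after thallium addition divided by baseline fluorescence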
HEK293 Tl ctr = second counter-screen for KCNK9 modulators: effect in non-induced cells; non-induced KCNK9-HEK293, FluxOR thallium flux; hit rate 40% among 4,900; shares compounds with KCNK9 inh; inhibition, % at 10 µM;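 active means thallium signal drop beyond 5 SD of the untreated control mean, on both duplicate plates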
Large screens that a line does not name were inactive (follow-up assays come after a bar, where shown). Shown are actives, neighbours in structure and some others; about 3.8% of the full set was active somewhere.

Nc1nc(Nc2ccccc2)nc2c1ncn2[C@@H]1O[C@H](CO)[C@@H](O)[C@H]1O	none
Cc1ccc(Cc2nnc3n(-c4ccccc4)nc(C(=O)c4ccccc4)n3c2=O)cc1	none | KCNK9 block conf inactive | Kir21 sel inactive | HEK293 Tl ctr inactive
CC12CCC3c4ccc(O)cc4CCC3C1CCC2=O (stereo not given)	none (no result: Kir21 inh, KCNQ1 block, KCNQ1 act, KCNK9 inh, hERG protect)
Cc1[nH]c(C)c(S(=O)(=O)Nc2ccc(OC(F)(F)F)cc2)c1C(=O)N1CCCCC1	none
CSc1nsc(SCC(=O)Nc2ccccc2F)n1	none
Cc1c(C(=O)O)cccc1-c1ccc(/C=N/n2cnnc2)o1	none
COc1ccc(N2C(=O)/C(=C\c3ccco3)N=C2SCC(=O)NC(C)C)cc1Cl	KCNK9 inh -11.8 | KCNK9 block conf 77.5% | Kir21 sel inactive | HEK293 Tl ctr 36.5%
COc1ccc(CCNc2nc(C)nc3c2nnn3Cc2ccccc2)cc1	none | KCNK9 block conf inactive | Kir21 sel inactive | HEK293 Tl ctr inactive
O=C(CC(=O)N1CCOCC1)N1CCOCC1	none (no result: Kir21 inh, KCNQ1 block, KCNQ1 act, KCNK9 inh, hERG protect)
O=C(O)c1ccc(-c2cccc([N+](=O)[O-])c2)o1	none
O=C(COC(=O)c1ccccc1Nc1ccc(SC(F)F)cc1)NCc1ccco1	none
N#Cc1c(NC(=O)COC(=O)c2nccnc2N)sc2c1CCCC2	none
COc1ccc(Cc2noc(CN(C)CC3(N4CCOCC4)CCCCC3)n2)cc1OC	none
CC1Cc2ccccc2N1C(=O)/C=C/c1cccc(F)c1 (stereo not given)	none | KCNK9 block conf inactive | Kir21 sel inactive | HEK293 Tl ctr inactive
Cc1ccc(C)c(N2CCN(CCCNC(=O)CCC(=O)N3CCOc4ccc(Cl)cc43)CC2)c1	none (no result: KCNK3 inh)
O=S(=O)(NCCSc1ccc(Cl)cc1)c1ccc(F)cc1	none
COc1cccc(-c2cc(C(F)(F)F)n3ncc(C(=O)O)c3n2)c1	none
O=C(C1CCCN1S(=O)(=O)c1ccc(Cl)cc1)N1CCCCC1 (stereo not given)	none
CCOc1ccccc1NC(=O)COC(=O)c1cccc(-c2ccc(OC(C)=O)cc2)c1	KCNK9 inh -10 | KCNK9 block conf inactive | Kir21 sel inactive | HEK293 Tl ctr 32%
O=C(COC(=O)c1ccccc1[N+](=O)[O-])c1ccc2c(c1)OCO2	none
c1ccc(C2Nc3ccccc3C3OCCCC23)cc1 (stereo not given)	none | KCNK9 block conf inactive | Kir21 sel inactive | HEK293 Tl ctr inactive
O=C(c1cccc2c1-c1ccccc1C2)N1CCCCC1	none
Cc1nn(-c2cccc(Cl)c2)c(Cl)c1/C=N/NC(=O)c1cccs1	KCNK9 inh -10.5 | KCNK9 block conf 60.0% | Kir21 sel inactive | HEK293 Tl ctr 31.0%
COC(=O)c1ccc(C(=O)OC)c(NC(=O)COC(=O)CC2CC3CCC2C3)c1 (stereo not given)	KCNK9 inh -13.3, KCNK3 inh -13.9 | KCNK9 block conf 50.5% | Kir21 sel inactive | HEK293 Tl ctr 29.0%
Cc1ccccc1COC(=O)CNC(=O)c1sc2ccccc2c1Cl	none | KCNK9 block conf inactive | Kir21 sel inactive | HEK293 Tl ctr inactive
COc1ccc(NC(=S)N/N=C/c2cccn2Cc2ccccc2F)cc1	none
COCCNC(=S)N1CCCC(CO)C1 (stereo not given)	none
COc1ccc(C=CC(C)=NNC(=O)c2ccncc2)cc1	none (no result: Kir21 inh, KCNQ1 block, KCNQ1 act, KCNK9 inh, hERG protect)
Brc1ccc(CSc2nccn2-c2ccccc2)cc1	none | KCNK9 block conf inactive | Kir21 sel inactive | HEK293 Tl ctr inactive
CCN(c1ccccc1)S(=O)(=O)c1cc([N+](=O)[O-])ccc1N	Kir21 inh -7, KCNK9 inh -11 | KCNK9 block conf 41% | Kir21 sel 31% | HEK293 Tl ctr 33%
N#Cc1c(-c2ccccc2)nc(SCC(=O)NC2CCCCC2)[nH]c1=O	none
CC1C(=NO)C(C)C(c2ccc(N(C)C)cc2)NC1c1ccc(N(C)C)cc1 (stereo not given)	none | KCNK9 block conf inactive | Kir21 sel inactive | HEK293 Tl ctr inactive
Cc1ccc(-c2ccc(C(=O)Nc3cccc(F)c3)o2)c2ccccc12	none | KCNK9 block conf inactive | Kir21 sel inactive | HEK293 Tl ctr inactive
Cc1ccc(C)c(C(=O)OCC(=O)N(C)c2ccccc2)c1	none | KCNK9 block conf inactive | Kir21 sel inactive | HEK293 Tl ctr inactive
CCCCCCCC(=O)NNC(=O)c1c(O)c2ccccc2n(CC)c1=O	none | KCNK9 block conf inactive | Kir21 sel inactive | HEK293 Tl ctr inactive
O=C(NNC(=O)C1CCN(S(=O)(=O)c2ccc(Cl)cc2)CC1)c1ccc(S(=O)(=O)N2CCCCC2)cc1	none
Cc1cccc(NC(=O)C2(c3ccc([N+](=O)[O-])cc3)CCCC2)c1	KCNQ1 block 6 | KCNK9 block conf inactive | Kir21 sel inactive | HEK293 Tl ctr inactive
CC(C)N1C(=O)C(Cc2nc3ccccc3c(=O)n2-c2ccccc2)c2ccccc21 (stereo not given)	none | KCNK9 block conf inactive | Kir21 sel inactive | HEK293 Tl ctr inactive
C/C(=N\NC(=O)c1ccccc1O)C1C(=O)c2ccccc2C1=O	KCNQ1 block 11 | KCNK9 block conf inactive | Kir21 sel inactive | HEK293 Tl ctr 24%
CCOC(=O)C1=C(CSc2nc3c(cc2C#N)CN(C)CC3)OC(N)=C(C#N)C1c1ccncc1 (stereo not given)	none
O=C(CNC(=O)c1ccc(F)cc1)c1ccc(Cl)cc1	none
COc1ccccc1C(=O)NCCSCc1c(F)cccc1Cl	none
O=C(COC(=O)Cc1ccsc1)Nc1cccc(F)c1	none (no result: Kir21 inh, KCNQ1 block, KCNQ1 act, KCNK9 inh, hERG protect)
Cc1cc(Cl)ccc1C(=O)C1CCCN(C(=O)c2ccoc2)C1 (stereo not given)	none | KCNK9 block conf inactive | Kir21 sel inactive | HEK293 Tl ctr inactive
O=C(Cc1ccc(Cl)c(Cl)c1)Nc1ccccc1N1CCCC1	none
CC1CN(C(=O)COc2ccc3ccccc3c2)CC(C)O1 (stereo not given)	none (no result: Kir21 inh, KCNQ1 block, KCNQ1 act, KCNK9 inh, hERG protect)
Cc1cc(C(=O)NC2CC(C)(C)Cc3c2cnn3-c2ccccc2C)c(C)o1 (stereo not given)	none

Screening data deposited in PubChem by Johns Hopkins Ion Channel Center.
